≈ marks a conversion by molar mass, not a printed value.
Experiments:
L929 = experiment: Growth inhibitory concentration against mouse fibroblast cells; format: functional
How it was run: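 L-929 fibroblasts (1 × 10^4) added to 10 twofold dilutions and incubated 72h at 37°C, 5% CO2; growth measured by optical density after methylene blue staining; GI50 reported.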

[1] = Cytotoxic concentration against human cervix carcinoma cells
How it was run: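 Confluent HeLa monolayers exposed 72h (37°C, 5% CO2) to twofold serial dilutions in duplicate; cells fixed and stained with crystal violet–formalin, read spectrophotometrically; CC50 = 50% cytotoxic concentration.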

[2] = Therapeutic index (ratio of CC50 and IC50) was determined; NA denotes ''Not active''; format: cell-based; details: human, hela
How it was run: (§1)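 TI computed by dividing mean HeLa CC50 (72h crystal violet cytotoxicity) by mean IC50 from the CVB3 CPE inhibition assay in HeLa cells.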

HeLa = experiment: Inhibitory concentration against Coxsackievirus B3 in HeLa cells; format: functional, cell-based; details: Homo sapiens
K562 = experiment: Growth inhibitory concentration against human chronic myeloid leukemic cells; format: functional
How it was run: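 K-562 suspension cells (1 × 10^4) exposed to 10 twofold dilutions for 72h at 37°C, 5% CO2; proliferation counted with an electronic cell analyzer (CASY); GI50 reported.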

[3] = Partition coefficient (logP); format: physicochemical; details: octanol/water
[4] = Therapeutic index (ratio of CC50 and IC50) was determined; format: cell-based; details: human, HeLa cells; read-out: TI; how it was run: as §1

With `CCN(CC)C(=O)N1CCN(Cc2cc(O)n3nc(N)c([N+](=O)[O-])c3n2)CC1` the GI50 (L929) was over 50 µg/mL, the CC50 [1] was over 50 µg/mL and the TI [2] was “Not Active”. For the same compound, the IC50 (HeLa) was over 50 µg/mL and the GI50 (K562) was over 50 µg/mL.

For `Nc1nn2c(O)cc(CN3CCN(C(c4ccccc4)c4ccccc4)CC3)nc2c1[N+](=O)[O-]`, the logP [3] was 3.73, the GI50 (L929) was 19.9 µg/mL (≈ 43.3 µM) and the CC50 [1] was 14.8 µg/mL (≈ 32.2 µM). For the same compound, the TI [2] was “Not Active”, the IC50 (HeLa) was over 50 µg/mL and the GI50 (K562) was 9 µg/mL (≈ 19.6 µM).

With `NC(=NCc1cc(O)n2nc(N)c([N+](=O)[O-])c2n1)SCc1ccccc1` the GI50 (L929) was over 50 µg/mL, the CC50 [1] was over 50 µg/mL and the TI [2] was “Not Active”. It also gave an IC50 (HeLa) of over 50 µg/mL and a GI50 (K562) of over 50 µg/mL.

`Nc1nn2c(O)cc(CNNc3ccc(F)cc3)nc2c1[N+](=O)[O-]` showed a logP [3] of 2.65, a GI50 (L929) of 41.4 µg/mL (≈ 124 µM) and a CC50 [1] of over 100 µg/mL. The IC50 (HeLa) was 5.81 µg/mL (≈ 17.4 µM), the selectivity ratio [4] was over 17.2 and the GI50 (K562) was 19.7 µg/mL (≈ 59.1 µM).

For `COc1ccc(NNCc2cc(O)n3nc(N)c([N+](=O)[O-])c3n2)cc1`, the logP [3] was 2.46, the GI50 (L929) was over 50 µg/mL and the CC50 [1] was 66.3 µg/mL (≈ 192 µM). It also gave an IC50 (HeLa) of 17.5 µg/mL (≈ 50.8 µM), a selectivity ratio [4] of 3.8 and a GI50 (K562) of 5.1 µg/mL (≈ 14.8 µM).

With `Nc1nn2c(O)cc(-c3cc([N+](=O)[O-])c(Cl)cc3Cl)nc2c1[N+](=O)[O-]` the logP [3] was 2.77, the GI50 (L929) was over 50 µg/mL and the CC50 [1] was over 100 µg/mL. For the same compound, the IC50 (HeLa) was 3.94 µg/mL (≈ 10.2 µM), the selectivity ratio [4] was over 25.6 and the GI50 (K562) was over 50 µg/mL.

For `Nc1nn2c(O)cc(CNNc3ccc(S(=O)(=O)O)cc3)nc2c1[N+](=O)[O-]`, the GI50 (L929) was over 50 µg/mL, the CC50 [1] was over 50 µg/mL and the TI [2] was “Not Active”. It also gave an IC50 (HeLa) of over 50 µg/mL and a GI50 (K562) of over 50 µg/mL.

For `CCN(CC)C(=S)SCc1cc(O)n2nc(N)c([N+](=O)[O-])c2n1`, the logP [3] was 3.06, the GI50 (L929) was over 50 µg/mL and the CC50 [1] was over 50 µg/mL. For the same compound, the TI [2] was “Not Active”, the IC50 (HeLa) was over 50 µg/mL and the GI50 (K562) was 33.1 µg/mL (≈ 92.9 µM).

With `Nc1nn2c(O)cc(CN3CCN(CCO)CC3)nc2c1[N+](=O)[O-]` the GI50 (L929) was over 50 µg/mL, the CC50 [1] was over 50 µg/mL and the TI [2] was “Not Active”. For the same compound, the IC50 (HeLa) was over 50 µg/mL and the GI50 (K562) was over 50 µg/mL.

`Nc1nn2c(O)cc(-c3ccc(F)cc3)nc2c1[N+](=O)[O-]` gave a logP [3] of 2.34, a GI50 (L929) of over 50 µg/mL and a CC50 [1] of over 100 µg/mL. For the same compound, the IC50 (HeLa) was 50.3 µg/mL (≈ 174 µM), the selectivity ratio [4] was over 2 and the GI50 (K562) was over 50 µg/mL.

For `Nc1nn2c(O)cc(CNNCCO)nc2c1[N+](=O)[O-]`, the GI50 (L929) was over 50 µg/mL, the CC50 [1] was over 50 µg/mL and the TI [2] was “Not Active”. The IC50 (HeLa) was over 50 µg/mL and the GI50 (K562) was over 50 µg/mL.

With `NC(=S)NNCc1cc(O)n2nc(N)c([N+](=O)[O-])c2n1` the GI50 (L929) was over 50 µg/mL, the CC50 [1] was over 50 µg/mL and the TI [2] was “Not Active”. For the same compound, the IC50 (HeLa) was over 50 µg/mL and the GI50 (K562) was over 50 µg/mL.

For `Nc1nn2c(O)cc(CCl)nc2c1[N+](=O)[O-]`, the GI50 (L929) was over 50 µg/mL, the CC50 [1] was over 50 µg/mL and the TI [2] was “Not Active”. For the same compound, the IC50 (HeLa) was over 50 µg/mL and the GI50 (K562) was over 50 µg/mL.

In the case of `CCSC(N)NCc1cc(O)n2nc(N)c([N+](=O)[O-])c2n1` (centres undefined), the GI50 (L929) is reported as over 50 µg/mL, the CC50 [1] is reported as over 50 µg/mL and the TI [2] is reported as “Not Active”. It also gave an IC50 (HeLa) of over 50 µg/mL and a GI50 (K562) of over 50 µg/mL.

For `NNCc1cc(O)n2nc(N)c([N+](=O)[O-])c2n1`, the logP [3] was 0.42, the GI50 (L929) was 35.2 µg/mL (≈ 147 µM) and the CC50 [1] was 42.6 µg/mL (≈ 178 µM). The TI [2] was “Not Active”, the IC50 (HeLa) was 66.5 µg/mL (≈ 278 µM) and the GI50 (K562) was 26.5 µg/mL (≈ 111 µM).

For `Nc1nn2c(O)cc(CNCCO)nc2c1[N+](=O)[O-]`, the GI50 (L929) was over 50 µg/mL, the CC50 [1] was over 50 µg/mL and the TI [2] was “Not Active”. It also gave an IC50 (HeLa) of over 50 µg/mL and a GI50 (K562) of over 50 µg/mL.

Work on `Nc1nn2c(O)cc(-c3ccccc3F)nc2c1[N+](=O)[O-]` yielded a logP [3] of 2.34, a GI50 (L929) of over 50 µg/mL and a CC50 [1] of 66.5 µg/mL (≈ 230 µM). It also gave an IC50 (HeLa) of 20.3 µg/mL (≈ 70.4 µM), a selectivity ratio [4] of 3.2 and a GI50 (K562) of over 50 µg/mL.

Work on `Nc1nn2c(O)cc(-c3ccccc3)nc2c1[N+](=O)[O-]` yielded a logP [3] of 2.54, a GI50 (L929) of over 50 µg/mL and a CC50 [1] of over 100 µg/mL. The IC50 (HeLa) was 29.6 µg/mL (≈ 109 µM), the selectivity ratio [4] was over 3.4 and the GI50 (K562) was over 50 µg/mL.

From ChEMBL document CHEMBL1145228, “Anti-coxsackievirus B3 activity of 2-amino-3-nitropyrazolo[1,5-a]pyrimidines and their analogs” (Bioorg Med Chem Lett, 2005)
